# Test results: paper PMC3226999 (Food chemistry, 2012)
# “Also recorded” adds a separate entry of the source.
# What was measured:
# [1] = test system: caspase-3 and −7 activity in MDA-MB-231 cells; assay: Caspase-Glo 3/7 luminometric assay in cells; format: cell-based, human; settings: for reduction of staurosporine-induced caspase-3/−7 activity: 1 μM staurosporine plus flavonoid 200, 100, 25 μM, 24 h (Figure 3B); for caspase-3 or −7 activity in treated cells versus DMSO control: 200 μM flavonoid or 1 μM staurosporine, 24 h (Figure 3A)
# Summary of the method: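 MDA-MB-231 cells were grown in high-glucose DMEM with 10% BGS at 37 °C and 5% CO2. They were seeded at 0.5 × 10^4 cells/well, then treated after 24 h with test compound and/or staurosporine for 24 h. Alternatively, medium was replaced with 200 μM compound plus 1 μM staurosporine just before assay. Caspase-3/7 activity was read by Caspase-Glo 3/7 luminescence as fold activation over DMSO-treated cells (n=3, standard error of margin, t-test).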
# [2] = test system: purified recombinant caspase-1, −3, and −7; assay: Preliminary survey of inhibition of purified recombinant activated caspases; format: biochemical; settings: for inhibition of purified caspase-1, −3, or −7 activity: 200 μM, 100 μM, 50 μM flavonoid (Figure 4); for caspase specificity: among caspase-1, −3, −7
# [3] = biological target: T1, recombinant caspase-3 (Homo sapiens, UniProt P42574); format: biochemical
# T1 sequence (P42574 29-175 limits assumed): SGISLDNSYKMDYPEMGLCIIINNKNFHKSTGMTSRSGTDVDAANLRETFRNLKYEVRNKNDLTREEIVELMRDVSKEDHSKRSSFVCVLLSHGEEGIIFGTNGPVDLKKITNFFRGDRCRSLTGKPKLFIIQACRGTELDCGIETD
# T1 sequence (P42574 176-277 limits assumed): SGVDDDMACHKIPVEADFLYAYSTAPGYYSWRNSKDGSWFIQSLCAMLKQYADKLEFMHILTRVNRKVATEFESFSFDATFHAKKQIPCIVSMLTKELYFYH
SMILES,reduction of staurosporine-induced caspase-3/−7 activity [1],caspase-3 or −7 activity in treated cells versus DMSO control [1],"inhibition of purified caspase-1, −3, or −7 activity [2]",caspase specificity [2],IC50 [3] [µM],"type of caspase inhibition ([2]; Lineweaver-Burk plots, caspase-1, −3, −7)"
"O=c1cc(-c2ccc(O)cc2)oc2cc(O)cc(O)c12 [Apigenin, apigenin]",reduction in activity was dose dependent,decrease in caspase-3 or −7 activity,did not exhibit strong dose-dependent inhibition,,,
"O=c1c(-c2ccc(O)cc2)coc2cc(O)ccc12 [Daidzein, daidzein]",,,did not exhibit strong dose-dependent inhibition; also recorded: unable to inhibit caspase activity,,,
"O=c1c(O)c(-c2ccc(O)c(O)c2)oc2cc(O)cc(O)c12 [Quercetin, quercetin]",able to reduce the staurosporine-induced activity,increase caspase-3 or −7 activity only slightly,"significant, dose-dependent inhibition",specificity for caspase-3,,
"CN[C@@H]1C[C@H]2O[C@@](C)([C@@H]1OC)n1c3ccccc3c3c4c(c5c6ccccc6n2c5c31)C(=O)NC4 [Staurosporine, staurosporine, reference compound]",,very strong caspase-3 or −7 activation,,,,
"O=c1c(O)c(-c2cc(O)c(O)c(O)c2)oc2cc(O)cc(O)c12 [Myricetin, myricetin]",able to reduce the staurosporine-induced activity,,"significant, dose-dependent inhibition; also recorded: one of the more potent inhibitors",specificity for caspase-1,25,competitive
"O.Oc1cc(O)c2c(c1)O[C@H](c1ccc(O)c(O)c1)[C@@H](O)C2 [Catechin, catechin]",,,did not exhibit strong dose-dependent inhibition,,,
"O=C1C[C@@H](c2ccc(O)cc2)Oc2cc(O)cc(O)c21 [Narigenin, naringenin]",,,did not exhibit strong dose-dependent inhibition,,,
"O=c1cc(-c2ccc(O)c(O)c2)oc2cc(O)cc(O)c12 [Luteolin, luteolin]",reduction in activity was dose dependent,decrease in caspase-3 or −7 activity,"significant, dose-dependent inhibition",,,
"O=c1c(O)c(-c2ccc(O)cc2)oc2cc(O)cc(O)c12 [Kaempferol, kaempferol]",reduction in activity was dose dependent,decrease in caspase-3 or −7 activity,"significant, dose-dependent inhibition",,,
"O=c1c(-c2ccc(O)cc2)coc2cc(O)cc(O)c12 [Genistein, genistein]",,,unable to inhibit caspase activity,,,
"O=c1cc(-c2ccccc2)oc2cc(O)cc(O)c12 [Chrysin, chrysin]",,,did not exhibit strong dose-dependent inhibition,,,
